Laboratory results from ChEMBL document CHEMBL3227954, “Synthesis of imidazolidinediones and oxazolidinediones from cyclization of propargylureas and propargyl carbamates” (J Med Chem, 1979).
Active and inactive are the calls of the source.

Columns and labels:
Mus musculus [1] = species on record: Mus musculus; assay: Anticonvulsant activity in mouse assessed as protection against maximal electroshock-induced seizures; type: functional
[2] = Toxicity in mouse; type: organism-based; settings: in vivo
Procedure, shortened: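 Toxicity in mice from the NINCDS screens, expressed as TD50: dose toxic in 50% of screens, in mg/kg.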

Mus musculus [3] = assay: Anticonvulsant activity in mouse assessed as protection against subcutaneous pentylenetetrazole-induced seizures; type: functional; settings: sc
Procedure, shortened: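 Mice screened in the NINCDS program for subcutaneous metrazole (pentylenetetrazole) seizure threshold (scMet) protection; ED50 taken as dose effective in 50% of test animals, in mg/kg.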

SMILES	Activity (Mus musculus [1])	other results
CC1(C)NC(=O)N(C23CC4CC(CC(C4)C2)C3)C1=O	inactive	–
CCN(CC)CCN1C(=O)NC(c2ccccc2)(c2ccccc2)C1=O	–	ED50 (Mus musculus [1]): 80 mg/kg
CC1(C)OC(=O)N(C(C)(C)C)C1=O	inactive	–
CCN(CC)CCN1C(=O)NC(C)(C)C1=O	inactive	–
CCN(CC)CCN1C(=O)N(CCN(CC)CC)C(c2ccccc2)(c2ccccc2)C1=O	inactive	–
CC(=O)N1C(=O)N(C(C)(C)C)C(=O)C1(C)C	–	TD50 [2]: ≤ 30 mg/kg
CC1(C)NC(=O)N(C(C)(C)C)C1=O	–	ED50 (Mus musculus [3]): 130 mg/kg; TD50 [2]: 343 mg/kg
Cc1ccc(S(=O)(=O)N2C(=O)NC(C)(C)C2=O)cc1	inactive	–
CN1C(=O)N(C(C)(C)C)C(=O)C1(C)C	inactive	–
